Experimental findings from ChEMBL document CHEMBL5046302, “Identification and Evaluation of Brominated Carbazoles as a Novel Antibiotic Adjuvant Scaffold in MRSA” (2022) are described below.

What all share (assay type): functional
The subject of assay [1] is Staphylococcus aureus. In words: Potentiation of ceftazidime induced antibacterial activity against methicillin-resistant Staphylococcus aureus ATCC 43300 assessed as fold change in ceftazidime MIC at 50 uM after 18 hrs by CLSI protocol based broth microdilution assay. (In general: In broth dilution the organism is exposed to a series of concentrations in liquid medium.)

Assay [2] concerns Staphylococcus aureus. Nature of the assay: Potentiation of oxacillin induced antibacterial activity against methicillin-resistant Staphylococcus aureus ATCC 43300 assessed as fold change in oxacillin MIC at 50 uM after 18 hrs by CLSI protocol based broth microdilution assay.
Assay [3] relates to Staphylococcus aureus. Nature of the assay: Potentiation of oxacillin induced antibacterial activity against methicillin-resistant Staphylococcus aureus COL assessed as oxacillin MIC at 50 uM after 18 hrs by CLSI protocol based broth microdilution assay.
For assay [4], the system named is Staphylococcus aureus. Nature of the assay: Antibacterial activity against methicillin-resistant Staphylococcus aureus ATCC 43300 assessed as inhibition of bacterial growth after 18 hrs by CLSI protocol based broth microdilution assay. In short, it runs like this: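 Broth microdilution MIC of carbazole alone vs MRSA ATCC 43300, tested up to 200 μM.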
Assay [5] has as its system Staphylococcus aureus. Nature of the assay: Potentiation of oxacillin induced antibacterial activity against methicillin-resistant Staphylococcus aureus ATCC 43300 assessed as oxacillin MIC at 50 uM after 18 hrs by CLSI protocol based broth microdilution assay.
The test system of assay [6] is Staphylococcus aureus. Nature of the assay: Potentiation of ceftazidime induced antibacterial activity against methicillin-resistant Staphylococcus aureus ATCC 43300 assessed as ceftazidime MIC at 50 uM after 18 hrs by CLSI protocol based broth microdilution assay.
For assay [7], the system named is Staphylococcus aureus. Nature of the assay: Potentiation of cefoxitin induced antibacterial activity against methicillin-resistant Staphylococcus aureus USA100 assessed as cefoxitin MIC at 50 uM after 18 hrs by CLSI protocol based broth microdilution assay.
For assay [8], the system named is Staphylococcus aureus. In words: Potentiation of cefoxitin induced antibacterial activity against methicillin-resistant Staphylococcus aureus USA300 assessed as cefoxitin MIC at 50 uM after 18 hrs by CLSI protocol based broth microdilution assay.
The subject of assay [9] is Staphylococcus aureus. Nature of the assay: Potentiation of cefoxitin induced antibacterial activity against methicillin-resistant Staphylococcus aureus ATCC 43300 assessed as fold change in cefoxitin MIC at 50 uM after 18 hrs by CLSI protocol based broth microdilution assay.
Assay [10] deals with Staphylococcus aureus. In words: Potentiation of ampicillin induced antibacterial activity against methicillin-resistant Staphylococcus aureus USA100 assessed as fold change in ampicillin MIC at 50 uM after 18 hrs by CLSI protocol based broth microdilution assay.
Assay [11] deals with Staphylococcus aureus. In words: Potentiation of ceftazidime induced antibacterial activity against methicillin-resistant Staphylococcus aureus USA300 assessed as ceftazidime MIC at 50 uM after 18 hrs by CLSI protocol based broth microdilution assay.
Assay [12] has as its system Staphylococcus aureus. In words: Potentiation of methicillin induced antibacterial activity against methicillin-resistant Staphylococcus aureus USA300 assessed as methicillin MIC at 50 uM after 18 hrs by CLSI protocol based broth microdilution assay.
Assay [13] relates to Staphylococcus aureus. In words: Potentiation of methicillin induced antibacterial activity against methicillin-resistant Staphylococcus aureus ATCC 43300 assessed as fold change in methicillin MIC at 50 uM after 18 hrs by CLSI protocol based broth microdilution assay.
Assay [14] has as its system Staphylococcus aureus. In words: Potentiation of cefoxitin induced antibacterial activity against methicillin-resistant Staphylococcus aureus USA100 assessed as fold change in cefoxitin MIC at 50 uM after 18 hrs by CLSI protocol based broth microdilution assay.
Assay [15] concerns Staphylococcus aureus. Nature of the assay: Potentiation of ceftazidime induced antibacterial activity against methicillin-resistant Staphylococcus aureus COL assessed as ceftazidime MIC at 50 uM after 18 hrs by CLSI protocol based broth microdilution assay.
Assay [16] deals with Staphylococcus aureus. Nature of the assay: Potentiation of ampicillin induced antibacterial activity against methicillin-resistant Staphylococcus aureus ATCC 43300 assessed as fold change in ampicillin MIC at 50 uM after 18 hrs by CLSI protocol based broth microdilution assay.
Assay [17] relates to Staphylococcus aureus. In words: Potentiation of ampicillin induced antibacterial activity against methicillin-resistant Staphylococcus aureus ATCC 43300 assessed as ampicillin MIC at 50 uM after 18 hrs by CLSI protocol based broth microdilution assay.
Assay [18] has as its system Staphylococcus aureus. Nature of the assay: Potentiation of ceftazidime induced antibacterial activity against methicillin-resistant Staphylococcus aureus COL assessed as fold change in ceftazidime MIC at 50 uM after 18 hrs by CLSI protocol based broth microdilution assay.
The test system of assay [19] is Staphylococcus aureus. Nature of the assay: Potentiation of ampicillin induced antibacterial activity against methicillin-resistant Staphylococcus aureus COL assessed as fold change in ampicillin MIC at 50 uM after 18 hrs by CLSI protocol based broth microdilution assay.
For assay [20], the system named is Staphylococcus aureus. In words: Potentiation of ceftazidime induced antibacterial activity against methicillin-resistant Staphylococcus aureus USA100 assessed as ceftazidime MIC at 50 uM after 18 hrs by CLSI protocol based broth microdilution assay.
The test system of assay [21] is Staphylococcus aureus. In words: Potentiation of ceftazidime induced antibacterial activity against methicillin-resistant Staphylococcus aureus USA100 assessed as fold change in ceftazidime MIC at 50 uM after 18 hrs by CLSI protocol based broth microdilution assay.
The test system of assay [22] is Staphylococcus aureus. In words: Potentiation of oxacillin induced antibacterial activity against methicillin-resistant Staphylococcus aureus USA300 assessed as fold change in oxacillin MIC at 50 uM after 18 hrs by CLSI protocol based broth microdilution assay.
The test system of assay [23] is Staphylococcus aureus. In words: Potentiation of ampicillin induced antibacterial activity against methicillin-resistant Staphylococcus aureus USA300 assessed as ampicillin MIC at 50 uM after 18 hrs by CLSI protocol based broth microdilution assay.
The subject of assay [24] is Staphylococcus aureus. Nature of the assay: Potentiation of cefoxitin induced antibacterial activity against methicillin-resistant Staphylococcus aureus USA300 assessed as fold change in cefoxitin MIC at 50 uM after 18 hrs by CLSI protocol based broth microdilution assay.
Assay [25] deals with Staphylococcus aureus. In words: Potentiation of ampicillin induced antibacterial activity against methicillin-resistant Staphylococcus aureus COL assessed as ampicillin MIC at 50 uM after 18 hrs by CLSI protocol based broth microdilution assay.
For assay [26], the system named is Staphylococcus aureus. Nature of the assay: Potentiation of ampicillin induced antibacterial activity against methicillin-resistant Staphylococcus aureus USA300 assessed as fold change in ampicillin MIC at 50 uM after 18 hrs by CLSI protocol based broth microdilution assay.
The subject of assay [27] is Staphylococcus aureus. Nature of the assay: Potentiation of methicillin induced antibacterial activity against methicillin-resistant Staphylococcus aureus COL assessed as fold change in methicillin MIC at 50 uM after 18 hrs by CLSI protocol based broth microdilution assay.
For assay [28], the system named is Staphylococcus aureus. Nature of the assay: Potentiation of cefoxitin induced antibacterial activity against methicillin-resistant Staphylococcus aureus COL assessed as cefoxitin MIC at 50 uM after 18 hrs by CLSI protocol based broth microdilution assay.
The test system of assay [29] is Staphylococcus aureus. In words: Potentiation of oxacillin induced antibacterial activity against methicillin-resistant Staphylococcus aureus USA 100 assessed as fold change in oxacillin MIC at 50 uM after 18 hrs by CLSI protocol based broth microdilution assay.
Assay [30] relates to Staphylococcus aureus. In words: Potentiation of methicillin induced antibacterial activity against methicillin-resistant Staphylococcus aureus USA100 assessed as methicillin MIC at 50 uM after 18 hrs by CLSI protocol based broth microdilution assay.
Assay [31] deals with Staphylococcus aureus. In words: Potentiation of oxacillin induced antibacterial activity against methicillin-resistant Staphylococcus aureus USA300 assessed as oxacillin MIC at 50 uM after 18 hrs by CLSI protocol based broth microdilution assay.
The subject of assay [32] is Staphylococcus aureus. In words: Potentiation of cefoxitin induced antibacterial activity against methicillin-resistant Staphylococcus aureus COL assessed as fold change in cefoxitin MIC at 50 uM after 18 hrs by CLSI protocol based broth microdilution assay.

≈ marks a conversion by molar mass, not a printed value.

With `Brc1cccc2c1[nH]c1ccccc12`, the “fold change (FC)” value in the assay on Staphylococcus aureus [1] is on record as 2; in the assay with Staphylococcus aureus [2], 8; in the assay on Staphylococcus aureus [9], 4; in the assay with Staphylococcus aureus [10], 4; in the assay with Staphylococcus aureus [13], 1; in the assay on Staphylococcus aureus [14], 16. Further, the “fold change (FC)” value was 8 with Staphylococcus aureus [16]; 1 in the assay with Staphylococcus aureus [18]; 2 in the assay with Staphylococcus aureus [19]; 2 with Staphylococcus aureus [21]; 4 in the assay on Staphylococcus aureus [22]; 2 in the assay with Staphylococcus aureus [24]. In addition, the “fold change (FC)” value in the assay with Staphylococcus aureus [26] is 1; in the assay with Staphylococcus aureus [27], 1; in the assay on Staphylococcus aureus [29], 512; in the assay on Staphylococcus aureus [32], 1. Moreover, the minimal inhibitory concentration (MIC) (usually the lowest concentration found to suppress growth) with Staphylococcus aureus [3] was 512 µg/mL; in the assay on Staphylococcus aureus [4] it was over 200 µM; in the assay with Staphylococcus aureus [5], 4 µg/mL; with Staphylococcus aureus [6], 64 µg/mL; in the assay on Staphylococcus aureus [7], 16 µg/mL; with Staphylococcus aureus [8], 16 µg/mL. The MIC was 256 µg/mL in the assay with Staphylococcus aureus [11]; 8 µg/mL in the assay with Staphylococcus aureus [12]; 1020 µg/mL in the assay with Staphylococcus aureus [15]; 4 µg/mL in the assay with Staphylococcus aureus [17]; 256 µg/mL with Staphylococcus aureus [20]; 8 µg/mL in the assay with Staphylococcus aureus [23]. Further, the minimum inhibitory concentration (MIC) was 16 µg/mL in the assay with Staphylococcus aureus [25], 256 µg/mL in the assay with Staphylococcus aureus [28], 8 µg/mL in the assay on Staphylococcus aureus [30] and 16 µg/mL in the assay on Staphylococcus aureus [31].
Turning to `Brc1cccc2[nH]c3ccccc3c12`, the MIC with Staphylococcus aureus [4] stood at 100 µM (≈ 24.6 µg/mL).
For `Brc1ccc2[nH]c3ccc(Br)cc3c2c1`, the “fold change (FC)” value with Staphylococcus aureus [1] worked out at 1; with Staphylococcus aureus [2], 4; with Staphylococcus aureus [9] it was 2; in the assay with Staphylococcus aureus [10], 1; with Staphylococcus aureus [13] it was 1; in the assay with Staphylococcus aureus [14], 2. In addition, the “fold change (FC)” value in the assay with Staphylococcus aureus [16] is recorded as 1; with Staphylococcus aureus [18], 1; in the assay with Staphylococcus aureus [19] it was 2; in the assay on Staphylococcus aureus [21], 4; with Staphylococcus aureus [22], 2; with Staphylococcus aureus [24] it was 1. Further, the “fold change (FC)” value amounted to 1 with Staphylococcus aureus [26], 1 with Staphylococcus aureus [27], 4 in the assay with Staphylococcus aureus [29] and 1 in the assay on Staphylococcus aureus [32]. Besides, the MIC in the assay on Staphylococcus aureus [3] was 128 µg/mL; in the assay with Staphylococcus aureus [4] it was over 200 µM; with Staphylococcus aureus [5] it was 8 µg/mL; in the assay on Staphylococcus aureus [6], 128 µg/mL; with Staphylococcus aureus [7], 64 µg/mL; in the assay on Staphylococcus aureus [8], 64 µg/mL. The minimum inhibitory concentration (MIC) was 256 µg/mL in the assay on Staphylococcus aureus [11]; 8 µg/mL in the assay with Staphylococcus aureus [12]; 1020 µg/mL in the assay with Staphylococcus aureus [15]; 16 µg/mL in the assay on Staphylococcus aureus [17]; 256 µg/mL with Staphylococcus aureus [20]; 8 µg/mL in the assay on Staphylococcus aureus [23]. The MIC is 8 µg/mL in the assay with Staphylococcus aureus [25], 512 µg/mL with Staphylococcus aureus [28], 32 µg/mL in the assay with Staphylococcus aureus [30] and 16 µg/mL in the assay on Staphylococcus aureus [31].
